Here are results for 10 compounds from article PMC4160279 (Journal of the American Chemical Society, 2014).

For assay [1], the system named is NoV VA387 P dimer. The following applies: reported values; cited from earlier work.
The test system of assay [2] is NoV VA387 P particle. The assay can be described thus: CaR-ESI-MS screening assay. Type of assay: binding, human NoV VA387 (GII.4). To be noted: P particle (3 μM) and 10 μM of GD1a or GD1b.
Assay [3] concerns NoV VA387 P dimer. The assay is described as follows: Direct ESI-MS assay, NoV VA387 P dimer. The following applies: intrinsic (per binding site) association constant; aqueous ammonium acetate (200 mM), pH 7, 25 °C. More on the design: species or system human NoV VA387 (GII.4). In a few lines: (§1)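 Recombinant P dimer, buffer-exchanged into ammonium acetate and quantified by UV, was mixed (e.g., 12 μM) with ganglioside oligosaccharide (e.g., 80 μM) and reference protein (4 μM). Nanoelectrospray in negative ion mode used capillary −0.8 kV, cone 60 V and source 60 °C. Runs covered ≥4 initial ligand concentrations in triplicate. Ka,int came from bound/free abundance ratios, corrected for nonspecific binding, with two equivalent sites.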

Assay [4] has as its system NoV VA115 P dimer. The assay can be described thus: Direct ESI-MS assay, NoV VA115 P dimer. More on the design: species or system human NoV VA115 (GI.3). To be noted: intrinsic (per binding site) association constant; aqueous ammonium acetate (200 mM), pH 7, 25 °C. In a few lines: as §1
The target of assay [5] is P dimer VA387 (Human calicivirus NLV/VA98387/1998, UniProt Q913Z3). The assay is described as follows: Direct ESI-MS assay. The class given is binding. The following applies: n = 3. In a few lines:
(§2)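 Recombinant P dimer (P domain residues 222–539, made in E. coli via a GST fusion system) was titrated with at least four initial oligosaccharide concentrations, in triplicate. Example mix: 12 μM dimer, 80 μM ligand, 4 μM reference protein. Bound/free abundance ratios were taken as solution ratios after nonspecific-binding correction. Ka,int was fitted assuming two independent, equivalent sites.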

Assay [6] concerns the target T1, P dimer VA115 (Human calicivirus NLV/VA98115/1998, UniProt Q91H12).
T1 sequence (Q91H12 227-545): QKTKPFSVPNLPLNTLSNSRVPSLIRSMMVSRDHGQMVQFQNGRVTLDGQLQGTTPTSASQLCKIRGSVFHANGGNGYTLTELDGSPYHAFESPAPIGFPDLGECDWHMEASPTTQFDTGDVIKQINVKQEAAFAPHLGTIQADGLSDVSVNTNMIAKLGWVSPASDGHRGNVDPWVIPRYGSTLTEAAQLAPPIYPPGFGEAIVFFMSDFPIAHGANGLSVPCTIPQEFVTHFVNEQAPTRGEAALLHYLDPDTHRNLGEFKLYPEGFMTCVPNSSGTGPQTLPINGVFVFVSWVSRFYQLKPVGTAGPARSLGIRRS
The assay can be described thus: Direct ESI-MS assay. Type of assay: binding. To be noted: n = 3. A digest of the protocol:
as §2

For assay [7], the system named is NoV VA387 P particle. The assay is described as follows: Proxy protein ESI-MS method, VA387 P particle. The class given is binding, human NoV VA387 (GII.4). The following applies: aqueous ammonium acetate (160 mM), pH 7, 25 °C; Gal-3C as proxy protein. In a few lines: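 Gal-3C proxy (3.0 μM), ubiquitin reference (1.0 μM) and GM3 trisaccharide (40 μM) were mixed with VA387 P particle at 0–7.2 μM (0–172.8 μM monomer); the 24-mer came from E. coli. Positive-mode nanoESI. GM3-bound/free proxy ratio was measured after nonspecific-binding correction. Ka,int per site was derived from the ratio change using the known proxy association constant and binding-site concentration.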

In assay [8] the target is recombinant fragment of the C-terminus of human galectin-3 (Gal-3C) (Homo sapiens, UniProt P17931). The assay can be described thus: ESI-MS binding of ligand to proxy protein Gal-3C. The following applies: association constant of proxy protein for the ligand.
The subject of assay [9] is NoV VA387 VLP. The assay can be described thus: Proxy protein ESI-MS method, VA387 VLP. The class given is binding, human NoV VA387 (GII.4). To be noted: aqueous ammonium acetate (160 mM), pH 7, 25 °C; Gal-3C as proxy protein. In a few lines: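 VLPs were expressed from VA387 VP1 in Sf9 cells by recombinant baculovirus and purified on a sucrose gradient, then tested at 0–570 nM (0–102.6 μM monomer). Each mix held Gal-3C proxy (3.0 μM), ubiquitin reference (1.0 μM) and GM3 trisaccharide (40 μM). Positive-mode nanoESI. Ka,int per site came from the corrected proxy bound/free ratio versus VLP concentration, using the known proxy affinity.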

Where “and” joins values, the source holds several entries; their conditions need not be identical. Equal entries are not always repeated.

Sequence of P dimer VA387 (Q913Z3 222-539): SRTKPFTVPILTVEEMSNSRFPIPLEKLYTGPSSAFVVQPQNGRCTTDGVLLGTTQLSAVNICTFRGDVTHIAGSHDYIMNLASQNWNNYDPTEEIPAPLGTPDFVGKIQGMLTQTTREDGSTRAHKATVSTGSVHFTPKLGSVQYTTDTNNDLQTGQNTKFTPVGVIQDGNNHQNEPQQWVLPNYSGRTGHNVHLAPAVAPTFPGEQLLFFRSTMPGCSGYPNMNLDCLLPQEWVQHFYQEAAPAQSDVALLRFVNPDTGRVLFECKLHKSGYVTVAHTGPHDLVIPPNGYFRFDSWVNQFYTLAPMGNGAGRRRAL
Sequence of recombinant fragment of the C-terminus of human galectin-3 (Gal-3C) (P17931 118-248 limits assumed): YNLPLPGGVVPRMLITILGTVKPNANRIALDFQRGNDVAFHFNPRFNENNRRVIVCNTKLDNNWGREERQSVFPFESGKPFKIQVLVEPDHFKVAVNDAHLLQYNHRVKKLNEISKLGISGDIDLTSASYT

In the case of `CC(=O)N[C@H]1C(O)O[C@H](CO)[C@H](O)[C@@H]1O[C@@H]1O[C@H](CO)[C@H](O)[C@H](O[C@H]2O[C@H](CO)[C@H](O)[C@H](O)[C@H]2O)[C@H]1O[C@@H]1O[C@@H](C)[C@@H](O)[C@@H](O)[C@@H]1O` (some centres unmarked) [B3, B type 3 tetrasaccharide], in assay [1], the “intrinsic affinity (Ka,int) of HBGA ligands” value is listed as 1500 ± 150 M^–1.
For `CC(=O)N[C@H]1[C@H](O[C@@H]2[C@H](O[C@]3(C(=O)O)C[C@H](O)[C@@H](NC(C)=O)[C@H]([C@H](O)[C@H](O)CO)O3)[C@@H](O)[C@H](O[C@H]3[C@H](O)[C@@H](O)C(O)O[C@@H]3CO)O[C@@H]2CO)O[C@H](CO)[C@H](O)[C@@H]1O[C@@H]1O[C@H](CO)[C@H](O)[C@H](O[C@]2(C(=O)O)C[C@H](O)[C@@H](NC(C)=O)[C@H]([C@H](O)[C@H](O)CO)O2)[C@H]1O` (some centres unmarked) [GD1a], the “binding to P particle, ligand tested alone” value in assay [2] was “binds”. Besides, the “Ka,int P dimer VA387” value in [3] is reported as less than 100 M^–1. Besides, the “Ka,int P dimer VA115” value in assay [4] worked out at 320 ± 90 M^–1.
Regarding `CC(=O)N[C@H]1[C@H](O[C@@H]2[C@H](O[C@]3(C(=O)O)C[C@H](O)[C@@H](NC(C)=O)[C@H]([C@H](O)[C@H](O)CO)O3)[C@@H](O)[C@H](O[C@H]3[C@H](O)[C@@H](O)C(O)O[C@@H]3CO)O[C@@H]2CO)O[C@H](CO)[C@H](O)[C@@H]1O[C@@H]1O[C@H](CO)[C@H](O)[C@H](O)[C@H]1O` (some centres unmarked) [GM1a, GM1a ganglioside oligosaccharide (Galb1-3GalNAcb1-4(Neu5Aca2-3)Galb1-4Glc)], the results for the Kd in assay [5] and in assay [6] were 2860 µM and 2500 µM, respectively.
As for `CC(=O)N[C@H]1[C@H](O[C@@H]2[C@H](O)[C@@H](O)[C@H](O[C@H]3[C@H](O)[C@@H](O)C(O)O[C@@H]3CO)O[C@@H]2CO)O[C@H](CO)[C@H](O)[C@@H]1O[C@@H]1O[C@H](CO)[C@H](O)[C@H](O[C@]2(C(=O)O)C[C@H](O)[C@@H](NC(C)=O)[C@H]([C@H](O)[C@H](O)CO)O2)[C@H]1O` (some centres unmarked) [GM1b, GM1b ganglioside oligosaccharide (Neu5Aca2-3Galb1-3GalNAcb1-4Galb1-4Glc)], the Kd in assay [5] was 5560 µM; in assay [6] it was 2080 µM.
Consider `CC(=O)N[C@H]1[C@H](O[C@@H]2[C@H](O[C@]3(C(=O)O)C[C@H](O)[C@@H](NC(C)=O)[C@H]([C@H](O)[C@H](O)CO)O3)[C@@H](O)[C@H](O[C@H]3[C@H](O)[C@@H](O)C(O)O[C@@H]3CO)O[C@@H]2CO)O[C@H](CO)[C@H](O)[C@@H]1O` (some centres unmarked) [GM2, GM2 ganglioside oligosaccharide (GalNAcb1-4(Neu5Aca2-3)Galb1-4Glc)], for which the Kd was 2780 µM in [5] and 1430 µM in [6].
For `CC(=O)N[C@H]1[C@H]([C@H](O)[C@H](O)CO)O[C@@](O[C@H]2[C@@H](O)[C@@H](CO)O[C@@H](O[C@H]3[C@H](O)[C@@H](O)C(O)O[C@@H]3CO)[C@@H]2O)(C(=O)O)C[C@@H]1O` (some centres unmarked) [GM3, GM3 ganglioside oligosaccharide (GM3 trisaccharide, Neu5Aca2-3Galb1-4Glc)] the same measures were 667 µM and 769 µM.
Turning to `CC(=O)N[C@H]1[C@H]([C@H](O)[C@H](O)CO)O[C@@](O[C@H]2[C@@H](O)[C@@H](CO)O[C@@H](O[C@H]3[C@H](O)[C@@H](O)C(O)O[C@@H]3CO)[C@@H]2O)(C(=O)O)C[C@@H]1O` (some centres unmarked) [GM3], the “Ka,int P dimer VA387” value in assay [3] was 1500 M^–1 and 1500 ± 150 M^–1. The “affinity (Ka,int) for VA387 P particle” value in assay [7] was 2600 ± 200 M^–1. Also, the “affinity for Gal-3C” value in assay [8] was “(1.20 ± 0.02) × 10^4 M^–1”. Also, in assay [9], the “affinity (Ka,int) for VA387 VLP” value came out at 5500 ± 600 M^–1. The “Ka,int P dimer VA115” value in assay [4] is 1300 ± 130 M^–1.
Take `CC(=O)N[C@H]1[C@H](O[C@@H]2[C@H](O[C@]3(C(=O)O)C[C@H](O)[C@@H](NC(C)=O)[C@H]([C@H](O)[C@@H](CO)O[C@]4(C(=O)O)C[C@H](O)[C@@H](NC(C)=O)[C@H]([C@H](O)[C@@H](CO)O[C@]5(C(=O)O)C[C@H](O)[C@@H](NC(C)=O)[C@H]([C@H](O)[C@H](O)CO)O5)O4)O3)[C@@H](O)[C@H](O[C@H]3[C@H](O)[C@@H](O)C(O)O[C@@H]3CO)O[C@@H]2CO)O[C@H](CO)[C@H](O)[C@@H]1O[C@@H]1O[C@H](CO)[C@H](O)[C@H](O)[C@H]1O` (some centres unmarked) [GT1c, GT1c ganglioside oligosaccharide (Galb1-3GalNAcb1-4(Neu5Aca2-8Neu5Aca2-8Neu5Aca2-3)Galb1-4Glc)]: the results for the “Ka,int” value in assay [5] and in assay [6] were less than 100 M⁻¹ and 260 ± 110 M⁻¹, respectively.
Turning to `CC(=O)NC1C(OC2C(CO)OC(OC3C(CO)OC(O)C(O)C3O)C(O)C2OC2(C(=O)O)CC(O)C(NC(C)=O)C(C(O)C(CO)OC3(C(=O)O)CC(O)C(NC(C)=O)C(C(O)C(CO)OC4(C(=O)O)CC(O)C(NC(C)=O)C(C(O)C(O)CO)O4)O3)O2)OC(CO)C(O)C1O` (centres unmarked) [GT2, GT2 ganglioside oligosaccharide (GalNAcb1-4(Neu5Aca2-8Neu5Aca2-8Neu5Aca2-3)Galb1-4Glc)], the Kd in assay [5] was greater than 10000 µM; in assay [6], 4350 µM.
For `CC(=O)NC1C(O)CC(OC2C(O)C(OC3C(CO)OC(O)C(O)C3O)OC(CO)C2OC2OC(CO)C(O)C(OC3OC(CO)C(O)C(O)C3OC3OC(C)C(O)C(O)C3O)C2NC(C)=O)(C(=O)O)OC1C(O)C(O)CO` (centres unmarked) [fucosyl-GM1, fucosyl-GM1 ganglioside oligosaccharide (Fuc-GM1; Fuca1-2Galb1-3GalNAcb1-4(Neu5Aca2-3)Galb1-4Glc)] the same measures were 2170 µM and 1670 µM.

As usually defined, the Kd is the free concentration of one partner at which half of the binding sites on the other are occupied at equilibrium, for simple one-to-one binding. The low end stands for a tighter complex, the high end for a looser complex.
